Laboratory results from ChEMBL document CHEMBL4819012, “Discovery of novel 2-aryl-3-sulfonamido-pyridines (HoAns) as microtubule polymerization inhibitors with potent antitumor activities” (Eur J Med Chem, 2021).
Active and inactive are the calls of the source. The calls are words filed in the database; no cut-off is given here.

Columns and labels:
[1] = test system: A549; test: Antiproliferative activity against human A549 cells assessed as cell viability measured after 72 hrs by MTS method; format: functional, cell-based; settings: A549, 72 h
Method in brief: (§1)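 Log-phase cells plated at 5×10^3–6×10^3 per well for 24 h, then given graded compound concentrations in fresh medium for 72 h, five replicate wells. Medium replaced with medium containing 10% MTS, 30 min or more at 37 °C in dark; OD 490 nm read. IC50 by nonlinear regression; mean ± SD of at least three experiments.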

[2] = test system: NCI-H460; test: Antiproliferative activity against human NCI-H460 cells assessed as cell viability measured after 72 hrs by MTS method; format: functional, cell-based; settings: NCI-H460, 72 h; method in brief: as §1
[3] = test system: MCF7; test: Antiproliferative activity against human MCF7 cells assessed as cell viability at 10 uM measured after 72 hrs by MTS method; format: functional; settings: read-out: Activity
Method in brief: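 Single-concentration screen at 10 µM for 72 h. Log-phase cells plated at 5×10^3–6×10^3 per well for 24 h before dosing, five replicate wells. Viability measured by MTS: 10% MTS in fresh medium, 30 min or more at 37 °C in dark, absorbance 490 nm.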

[4] = test system: SW-620; test: Antiproliferative activity against human SW-620 cells assessed as inhibition of cell proliferation measured after 24 hrs by crystal violet staining based colony-formation assay; format: functional; settings: dose 0.125-1 µM
Method in brief: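 RKO or SW620 cells plated at 1000 cells/well overnight, exposed to 0.125–1 µM for 24 h, then grown 10 days in fresh medium. Colonies fixed in methanol 15 min, stained with 0.1% crystal violet 30 min, photographed; colonies of more than 50 cells counted.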

[5] = molecular target: Tubulin beta (Homo sapiens) (UniProt P68371+Q9H4B7+Q13509+P04350+Q3ZCM7+P07437+Q13885+Q9BVA1+Q9BUF5+A6NNZ2); test: Inhibition of N,N'-Ethylenebis(iodoacetamide) binding to beta tubulin in human SW-620 cells preincubated for 2 hrs followed by addition of EBI and measured after 2 hrs by western blot assay; format: cell-based; settings: dose 10-40 µM
Method in brief: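 SW620 cells (5×10^5 per well) pretreated for 2 h with 10, 20 or 40 μM of test agent or DMSO, then given 100 μM EBI for 2 h. Lysed in SDS loading buffer. β-tubulin and β-tubulin–EBI adduct bands resolved by western blot probed with anti-β-tubulin.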

[6] = test system: RKO; test: Induction of cell cycle arrest in human RKO cells assessed as accumulation of cells in G1 phase at 0.5 uM measured after 24 hrs by PI staining based flow cytometry method (reference value: 39.54%); format: functional
[7] = test system: RKO; test: Induction of cell cycle arrest in human RKO cells assessed as accumulation of cells in G2 phase at 0.5 uM measured after 24 hrs by PI staining based flow cytometry method (reference value: 10.79%); format: functional
[8] = test system: SW-620; test: Induction of cell cycle arrest in human SW-620 cells assessed as accumulation of cells in S phase at 0.5 uM measured after 24 hrs by PI staining based flow cytometry method (reference value: 46.12%); format: functional
[9] = test system: RKO; test: Induction of cell cycle arrest in human RKO cells assessed as reduction in cdc2 expression at 0.5 to 1 uM measured after 24 hrs by western blot assay; format: functional, cell-based; settings: dose 0.5-1 µM
Method in brief: (§2)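 RKO or SW620 cells (4×10^5–5×10^5 per well) exposed to 0.5 or 1 μM or DMSO for 24 h. Lysed in SDS loading buffer, boiled, run on 8–15% SDS-PAGE and moved to PVDF. Blocked in 5% milk, probed overnight at 4 °C with anti-Cdc2 or anti-cyclin B1 (1:1000), β-actin as reference. HRP secondary and ECL detection. Done at least three times.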

[10] = test system: RKO; test: Induction of cell cycle arrest in human RKO cells assessed as reduction in Cyclin B1 expression at 0.5 to 1 uM measured after 24 hrs by western blot assay; format: functional, cell-based; settings: dose 0.5-1 µM; method in brief: as §2
[11] = test system: RKO; test: Induction of apoptosis in human RKO cells assessed as viable cells at 0.5 uM measured after 24 hrs by PI/Annexin V staining based flow cytometry assay (reference value: 96.6%); format: functional; settings: read-out: Activity
[12] = test system: RKO; test: Induction of apoptosis in human RKO cells assessed as early apoptotic cells at 0.5 uM measured after 24 hrs by PI/Annexin V staining based flow cytometry assay (reference value: 2.58%); format: functional
[13] = test system: RKO; test: Induction of apoptosis in human RKO cells assessed as late apoptotic cells at 0.5 uM measured after 24 hrs by PI/Annexin V staining based flow cytometry assay (reference value: 0.81%); format: functional
[14] = test system: RKO; test: Induction of apoptosis in human RKO cells assessed as necrotic cells at 0.5 uM measured after 24 hrs by PI/Annexin V staining based flow cytometry assay (reference value: 0.01%); format: functional
[15] = test system: SW-620; test: Induction of apoptosis in human SW-620 cells assessed as viable cells at 0.5 uM measured after 24 hrs by PI/Annexin V staining based flow cytometry assay (reference value: 93.89%); format: functional; settings: read-out: Activity
[16] = test system: SW-620; test: Induction of apoptosis in human SW-620 cells assessed as early apoptotic cells at 0.5 uM measured after 24 hrs by PI/Annexin V staining based flow cytometry assay (reference value: 2.41%); format: functional
[17] = test system: SW-620; test: Induction of apoptosis in human SW-620 cells assessed as late apoptotic cells at 0.5 uM measured after 24 hrs by PI/Annexin V staining based flow cytometry assay (reference value: 3.66%); format: functional
[18] = test system: SW-620; test: Induction of apoptosis in human SW-620 cells assessed as necrotic cells at 0.5 uM measured after 24 hrs by PI/Annexin V staining based flow cytometry assay (reference value: 0.03%); format: functional
[19] = test system: SW-620; test: Induction of apoptosis in human SW-620 cells assessed as increase in ROS levels at 0.25 uM measured after 24 hrs by DCFH-DA staining based flow cytometry method relative to control; format: functional
Method in brief: (§3)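 Cells at 5×10^5 per well exposed to 0.25 or 0.5 µM for 24 h, then loaded with 5 µM DCFH-DA in serum-free medium 30 min at 37 °C; washed, harvested, read by flow cytometry (ex 488/em 525 nm). ROS given as ratio of treated to control; at least three experiments.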

[20] = test system: RKO; test: Induction of apoptosis in human RKO cells assessed as increase in ROS levels at 0.25 uM measured after 24 hrs by DCFH-DA staining based flow cytometry method relative to control; format: functional; method in brief: as §3
[21] = test system: HUVEC; test: Anti-vascular activity against human HUVEC cells assessed as inhibition of cell migration at 0.5 to 1 uM measured after 24 hrs by cell migration assay; format: functional, cell-based; settings: dose 0.5-1 µM
[22] = Toxicity against Athymic nude mouse xenografted with SW-620 cells assessed as toxicity in heart at 25 mg/kg per two days, po measured after 20 days; format: organism-based; settings: in vivo, 480 h, time 20 day
Method in brief: (§4)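 At the end of the 20-day oral SW620 xenograft study (25 mg/kg every 2 days, n = 6), heart, liver, spleen, lung and kidney were fixed in 4% paraformaldehyde and embedded in paraffin. 4 μm sections stained with Mayer hematoxylin 5 min and eosin-phloxine 2 min, then examined by light microscopy.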

[23] = Toxicity against Athymic nude mouse xenografted with SW-620 cells assessed as toxicity in spleen at 25 mg/kg per two days, po measured after 20 days by H and E staining method; format: organism-based; settings: in vivo, 480 h, time 20 day; method in brief: as §4
[24] = Inhibition of tubulin polymerization assessed as morphology changes from fusiform to roud at 1 uM measured 24 hrs by DAPI staining based immunoflourescence assay relative to ABT-751

COc1ccc(S(=O)(=O)Nc2cccnc2Nc2ccc(O)cc2)cc1 [ABT-751]
IC50 [1]: 1380 nM
IC50 [2]: 2040 nM

COc1ccc(S(=O)(=O)Nc2cccnc2-c2ccc(C#N)c(F)c2)cc1
viability at 10 µM [3]: > 70%
Activity [4]: Dose-Dependent Effect
inhibition [5]: Dose-Dependent Effect
Activity [6]: 36.95%
Activity [7]: 16.65%
Activity [8]: 42.53%
Activity [9]: Active
Activity [10]: Active
viability at 0.5 µM [11]: 74.5%
Activity [12]: 24.47%
Activity [13]: 1.04%
Activity [14]: 0.03%
viability at 0.5 µM [15]: 90.2%
Activity [16]: 6.66%
Activity [17]: 3.11%
Activity [18]: 0.06%
fold change (FC) [19]: 1.5
fold change (FC) [20]: 1.5
Activity [21]: Dose-Dependent Effect
Activity [22]: Non-Toxic
Activity [23]: Non-Toxic
inhibition [24]: Active
